Most compounds without a hit are left out; they make up all but 8.9% or so of the library.
MT stabilizer = microtubule stabilizers in HeLa cells, primary screen, imaging, high-content imaging; AID 2205, 2009; % tubulin-high responders, % at 10 µM; HeLa tubulin immunostaining HCS, 24 h; share of cells brighter than vehicle mean+2SD; 0.83% of 200,000 active;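 active means plate Z-score above 3 for both tubulin-high and condensed-nucleus cell shares, with cell loss under 80%, at 10 µM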;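 further: anti alpha tubulin signal scored within the nucleus-defined area of each cell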
bCat nuc transl = modulators of beta-catenin nuclear translocation, primary screen, imaging, HeLa cells, immunofluorescence, high-content. 0.3% of 190,000 active. nuclear translocation activity, % at 5 µM. AID 1665, 2009;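 active means nuclear translocation activity above 50% at 5 µM, with a well cell count of 50 or more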;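 further: per-cell ratio of nuclear to cytoplasmic median beta-catenin stain intensity; plate controls were DMSO negative control for no effect and GSK-3 inhibitor IX positive control for full effect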
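Technique: fluorescence imaging of beta-catenin antibody stain plus DAPI / Material: human HeLa cell line / Incubation: compound treatment 24 h, 37°C, 5% CO2 / Read-out basis: % activation of per-cell nuclear versus cytoplasmic median beta-catenin signal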
Dynein cargo inh = inhibitors of GR-EGFP nuclear translocation, primary screen, dynein cargo transport inhibitor project, imaging, high-content, 3617.4 mouse cells | 0.47% of 220,000 active | z-score, hits read low | test concentration mostly 20 µM; stimulated with dexamethasone, 1 µM; hits give low values | AID 1381, 2008;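 active means plate z-score of nuclear minus cytoplasmic receptor signal below a set negative limit, without overly bright fluorescence or cell loss, cut at about -3.5 in these data, passing the limit was not always enough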;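 further: z-score of nuclear minus cytoplasmic ring GR-EGFP intensity difference per well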
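Buffer or medium: tet-free medium with charcoal-stripped serum / Also added: dexamethasone agonist, 1.0 µM final, for 30 min / Timing: induction 48 h, compound 1 h, agonist 30 min / Measured by: high-content fluorescence imaging after fixation / Read-out: nuclear-to-cytoplasmic GR-EGFP distribution per well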
L major viab = Leishmania major promastigote growth inhibition, primary screen | Leishmania major promastigotes, resazurin fluorescence viability | inhibition, % at 10 µM | 9% of 200,000 active; in the data active means inhibition above about 50%;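 further: promastigotes grown with compound for 44 hours at 28 °C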
HSV augment = enhancers of HSV replication in host cells, fold increase, host cell viability | HSV replication augmentation in cells | maximum fold increase | 0.005% of 220,000 active | AID 1956, 2009; in the data active means maximum fold increase above about 1.5; tested in PC3 cells
Starred values were filed as active, the others as inactive; i = inactive; ? = inconclusive; nt = no result shown.

SMILES | MT stabilizer | bCat nuc transl | Dynein cargo inh | L major viab | HSV augment
CN(C)S(=O)(=O)c1ccc(N2CCCC2)c(C(=O)Nc2nc(-c3ccc(F)cc3)cs2)c1 | 3 | -1 | 1.3 | 98* | i
O=[N+]([O-])c1ccc(SCCO)nc1SCCO | nt | -3 | -0.011 | nt | i
Fc1ccccc1CSc1nc2ccccc2[nH]1 | 2 | nt | -1.2 | 91* | nt
COc1cc2cccc(OC)c(=O)c2c(O)c1OC | 4 | 0 | -0.66 | 4 | i
Fc1cccc(NC(=S)NCCCN2CCOCC2)c1 | 3 | 0 | -0.24 | 72* | i
COC(=O)c1ccc(CSc2nc(C(F)(F)F)c3c(c2C#N)CCC3)o1 | 4 | nt | 0.6 | 14 | nt
CCN(CC)c1ccc(/C=N/Nc2nc3ccccc3[nH]2)c(O)c1 | 2 | 0 | -0.4 | 100* | ?
COc1ccc(NC(=S)NCCSc2ccc(Cl)cc2)c(OC)c1 | 2 | nt | 0.0018 | 100* | i
COc1ccc2oc(=O)c(-c3nnc(N)s3)cc2c1 | 3 | -3 | 2 | 6 | i
Cc1ccc(C2Oc3ccccc3C3=C2C(c2cccs2)n2ncnc2N3)cc1 (centres undefined) | 32* | 16 | -0.28 | 51* | i
O=C(NNC(=O)C1CCN(Cc2cccc(F)c2)CC1)c1cccs1 | 1 | 1 | -0.21 | -7 | i
CCOC(=O)CNS(=O)(=O)c1cc(-c2nnc(Nc3ccc4c(c3)OCO4)c3ccccc23)ccc1C | 4 | -3 | 0.1 | 55* | i
COC(=O)c1ccc(Oc2nc(C)cc(Oc3ccccc3)n2)cc1 | 3 | -2 | -0.24 | 95* | i
COC(=O)C1=C(C)NC(C)=C(C(=O)OC)C1c1cc2cc(C)ccc2[nH]c1=O | 4 | -1 | -0.1 | -2 | i
NC(=S)n1[nH]c(-c2ccc([N+](=O)[O-])cc2)c(N=Nc2ccc(O)cc2)c1=O | 1 | nt | -0.56 | 97* | nt
CC(C)NC(=S)N/N=C1\CCCCC1C1CCCCC1 (centres undefined) | 2 | -4 | -0.021 | 100* | i
COc1ccc(Cl)cc1NC(=O)CN(C)CC(=O)Nc1ccccc1N1CCOCC1 | 22* | 86* | 1.1 | 54* | i
CCCN(CCC)C(=O)Cn1c(=O)c2ccccc2n2c(=S)sc(-c3ccccc3C)c12 | 1 | nt | -1.6 | 98* | i
Cc1[nH]n(-c2ccccc2)c(=O)c1N=Nc1nccs1 | 2 | -6 | 0.27 | 96* | i
COc1ccc(C(c2nnnn2Cc2ccccc2)N2CCN(c3nc4ccccc4s3)CC2)cc1 (centres undefined) | 3 | -2 | -0.72 | 100* | i
O=C(COc1ncnc2sccc12)Nc1cccc(S(=O)(=O)N2CCCC2)c1 | nt | -1 | -0.47 | nt | i
O=C(COc1ccccc1)Nc1ccc2c(c1)Cc1cc(NC(=O)COc3ccccc3)ccc1-2 | 5 | -2 | -0.38 | -8 | i
Cc1cc(C(=O)COC(=O)C2=NNC(=O)CC2)c(C)n1-c1ccc(OC(F)F)cc1 | 3 | nt | 1.1 | -6 | i
CCOc1cc(/C=N/n2cnnc2)ccc1OS(=O)(=O)c1ccccc1 | 2 | 1 | 1.4 | 69* | i
CCOC(=O)c1[nH]c2cc(OC)c(OC)cc2c1NC(=O)CN1CCN(C)CC1 | 3 | 3 | 0.89 | 5 | i
SMILES | MT stabilizer | bCat nuc transl | Dynein cargo inh | L major viab | HSV augment
C[C@@H](C(=O)Nc1nc(-c2ccccn2)cs1)N1C(=O)C2CCCCC2C1=O (some centres undefined) | 2 | -4 | -0.48 | 100* | i
CCOC(=O)N1CCC(NC(=O)c2cc3c(-c4cccc(OC)c4)nn(C)c3s2)CC1 | 7.7* | 0 | -0.97 | 3 | i
Cc1ccc(S(=O)(=O)N2CCN(CC(O)c3ccccc3)CC2)cc1 (centres undefined) | 1 | -1 | -0.02 | 5 | i
O=C(Nc1ncccn1)c1cc([N+](=O)[O-])cc([N+](=O)[O-])c1 | 6 | -2 | -0.75 | 99* | i
Cc1ccc(C(=O)N/N=C\c2ccc([N+](=O)[O-])s2)cn1 | 2 | -2 | -1.2 | 100* | i
NS(=O)(=O)c1cccc(NC(=O)COC(=O)Cc2ccc(Cl)cc2)c1 | 3 | -1 | 0.27 | -3 | i
O=c1c2ccccc2c(C=Nc2cccc(O)c2)c(O)n1-c1ccc2c(c1)OCO2 | 7 | 21 | -0.034 | -1 | i
COc1ccc(C2C(C#N)=C(N)OC3=C2C(=O)CCC3)cc1Cn1nc(C)c([N+](=O)[O-])c1C (centres undefined) | 3 | 0 | -0.24 | 93* | i
O=C(Nc1ccc(C(O)(C(F)(F)F)C(F)(F)F)cc1)c1ccc(Cl)c([N+](=O)[O-])c1 | 3 | -1 | -0.92 | 53* | i
O=C(CSc1nncs1)Nc1cc(-c2ccccc2)nn1-c1ccccc1 | 2 | -5 | -1.1 | 51* | i
C=CCn1c(COc2ccccc2)nnc1SCC(=O)N/N=C/c1ccc(C)cc1 | 1 | nt | -0.28 | -1 | i
CC(NCc1ccccc1Cl)C(=O)Nc1ccc(C#N)cc1 (centres undefined) | 9 | -1 | -0.072 | -2 | i
O=C(Oc1c(CN2CCOCC2)cc(Cl)c2cccnc12)c1ccccc1 | 1 | -2 | 0.42 | 100* | i
C=CCC(=O)OCC(=O)Nc1ccc(Cl)cn1 | 1 | nt | 0.11 | -1 | i
CCCN1C2CCCC1CC(NC(=S)Nc1cccc(C)c1)C2 (centres undefined) | 4 | -2 | 0.28 | 36 | i
O=C(Nc1ccc(S(=O)(=O)N2CCCC2)cc1)c1ccc(CN2CCc3ccccc3C2)cc1 | 6 | 2 | -0.47 | 90* | i
CCc1ccc(C(=O)/C=C/c2ccc([N+](=O)[O-])o2)cc1 | 0 | nt | -1.5 | 100* | i
O=C1C=C(Nc2ccc(Cl)cc2)CC(c2ccccc2)C1 (centres undefined) | 14* | 126* | -1.4 | 3 | i
O=c1[nH]c(CN2CCN(Cc3ccc4c(c3)OCO4)CC2)nc2ccccc12 | 2 | 1 | -0.43 | 91* | i
O=C(CSc1cccc[n+]1[O-])c1cc2ccccc2o1 | 4 | 0 | -0.24 | 95* | i
COc1ccc(NC(=S)Nc2ccc(OC(F)F)cc2)cn1 | 3 | 1 | -0.37 | -6 | i
CCC(c1nnnn1Cc1ccccc1)N1CCN(c2ccccc2)CC1 (centres undefined) | 3 | 0 | -0.07 | 38 | i
CCN1CCCC1CNCc1cccc(OC)c1OCc1ccc(F)cc1 (centres undefined) | 4 | -1 | 1.9 | 63* | i
